≈ marks a conversion by molar mass, not a printed value.
Legend:
[1] = Intrinsic clearance in rat liver microsomes at 1 uM measured up to 30 mins in presence of NADPH by HPLC analysis; assay type: ADME, microsome; conditions: read-out: CLH
Procedure, shortened: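 Compound at 1 µM final was incubated with human or rat liver microsomes (0.5 mg protein/mL) in Tris buffer at 37 °C, started with NADPH (2 mM). Samples were quenched in cold ACN with indomethacin internal standard at 0, 5, 15 and 30 min (RLM) or 0, 15, 30 and 60 min (HLM) and analysed by HPLC. CLint = first-order degradation rate constant / microsomal protein concentration.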

[2] = Solubility of the compound; assay type: physicochemical
[3] = AUC (infinity) in Sprague-Dawley rat plasma at 1 mg/kg, po administered as single dose by LC-MS/MS analysis; assay type: ADME, organism-based; parameters: dose 1 mg/kg, time infinity, route oral
Procedure, shortened: (§1)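 Non-fasted male SD rats (200-250 g, n=3) received a single oral 1 mg/kg dose in NMP:PEG400:water (5:35:65). Femoral-vein blood was sampled pre-dose and at 0.25–24 h. Plasma was extracted with acetonitrile plus internal standard and analysed by LC-MS/MS over a 0.5–2000 ng/mL calibration range.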

Brain = assay: Drug uptake in Sprague-Dawley rat brain at 1 mg/kg, po administered as single dose by LC-MS/MS analysis; assay type: ADME, organism-based; conditions: in vivo, read-out: Drug uptake
Procedure, shortened: (§2)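 Male SD rats got a single 1 mg/kg oral dose in NMP:PEG400:water (5:35:65). Total brain, CSF and plasma levels were then measured.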

Rattus norvegicus = assay: Clearance in Sprague-Dawley rat plasma at 1 mg/kg, iv administered as single dose by LC-MS/MS analysis relative to hepatic blood flow; assay type: ADME, organism-based; conditions: in vivo
[4] = Elimination half life in Sprague-Dawley rat plasma at 1 mg/kg, iv administered as single dose by LC-MS/MS analysis; assay type: ADME, organism-based; conditions: read-out: beta t1/2 (converted)
Procedure, shortened: (§3)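 Male SD rats (200-250 g), not fasted, n=3, given a single 1 mg/kg IV dose in NMP:PEG400:water (5:35:65) via jugular/femoral vein catheters. Blood was taken from pre-dose to 24 h (0.033–24 h). Plasma was protein-precipitated with acetonitrile containing internal standard and quantified by LC-MS/MS against 0.5–2000 ng/mL standards.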

[5] = Clearance in Sprague-Dawley rat plasma at 1 mg/kg, iv administered as single dose by LC-MS/MS analysis; assay type: ADME, organism-based; procedure, shortened: as §3
[6] = Tmax in Sprague-Dawley rat plasma at 1 mg/kg, po administered as single dose by LC-MS/MS analysis; assay type: ADME, organism-based; procedure, shortened: as §1
[7] = Volume of distribution at steady state in Sprague-Dawley rat plasma at 1 mg/kg, iv administered as single dose by LC-MS/MS analysis; assay type: ADME, organism-based; conditions: read-out: Vdss; procedure, shortened: as §3
[8] = Oral bioavailability in Sprague-Dawley rat plasma at 1 mg/kg administered as single dose by LC-MS/MS analysis; assay type: ADME, organism-based; procedure, shortened: as §1
Cerebrospinal fluid = assay: Drug uptake in Sprague-Dawley rat cerebrospinal fluid at 1 mg/kg, po administered as single dose by LC-MS/MS analysis; assay type: ADME, organism-based; conditions: in vivo, read-out: Drug uptake; procedure, shortened: as §2
Plasma = assay: Drug uptake in Sprague-Dawley rat plasma at 1 mg/kg, po administered as single dose by LC-MS/MS analysis; assay type: ADME, organism-based; conditions: read-out: Cp, in vivo; procedure, shortened: as §2
[9] = Cmax in Sprague-Dawley rat plasma at 1 mg/kg, po administered as single dose by LC-MS/MS analysis; assay type: ADME, organism-based; parameters: dose 1 mg/kg, route oral; procedure, shortened: as §1
[10] = AUC (0 to infinity) in Sprague-Dawley rat plasma at 1 mg/kg, iv administered as single dose by LC-MS/MS analysis; assay type: ADME, organism-based; parameters: dose 1 mg/kg, time infinity, route intravenous; procedure, shortened: as §3

microsomal CLint at 1 µM [1] [µL/min/mg]	solubility [2] [µg/mL]	Compound	further results
52.2		Cc1cc([C@@H]2CN(C(=O)c3cc(C)c(F)c(F)c3)CC(F)(F)C2)n2ncnc2n1	
76.2	47 (≈ 130 µM)	O=C(Nc1ccc2c(c1)CCC2)C1CCCN(c2ccnc3ncnn23)C1 (centres undefined)	
85.6	37 (≈ 99.6 µM)	Cc1cc(C2CCCN(C(=O)c3ccc4ccccc4c3)C2)n2ncnc2n1 (racemic)	
83.9	47 (≈ 130 µM)	Cc1cc(C2CCCN(C(=O)c3ccc4c(c3)CCC4)C2)n2ncnc2n1 (centres undefined)	
25.7		Cc1cc([C@@H]2CN(C(=O)c3ccc(F)c(Br)c3)CC(F)(F)C2)n2ncnc2n1	AUC(0-inf) [3]: 442 ng·h/mL; concentration (Brain): 66 nM; CL (Rattus norvegicus): 50%; half-life [4]: 60.6 min; clearance [5]: 32.8 mL/min/kg; Tmax [6]: 40.2 min; Vd [7]: 0.98 L/kg; bioavailability [8]: 87%; concentration (Cerebrospinal fluid): 15 nM; concentration (Plasma): 204 nM; Cmax [9]: 201 ng/mL; AUC(0-inf) [10]: 508 ng·h/mL
30.2	36 (≈ 98.5 µM)	COc1ccc(C(=O)N2CCCC(c3cc(C)nc4ncnn34)C2)cc1C (centres undefined)	
162		Cc1cc([C@@H]2CN(C(=O)c3ccc(F)c(C4CC4)c3)CC(F)(F)C2)n2ncnc2n1	
78.9	45 (≈ 112 µM)	COc1cc(Cl)ccc1NC(=O)C1CCCN(c2cc(C)nc3ncnn23)C1 (centres undefined)	
33.5	35 (≈ 99 µM)	Cc1cc(C2CCCN(C(=O)c3ccc(F)c(C)c3)C2)n2ncnc2n1 (centres undefined)	
94.1	29 (≈ 67.4 µM)	O=C(Nc1ccc2c(c1)CCC2)C1CCCN(c2cc(C(F)(F)F)nc3ncnn23)C1 (centres undefined)	
78.8		Cc1cc(C2CN(C(=O)c3ccc4ccccc4c3)CC(F)(F)C2)n2ncnc2n1 (racemic)	
124	37 (≈ 99.6 µM)	Cc1cc([C@H]2CCCN(C(=O)c3ccc4ccccc4c3)C2)n2ncnc2n1	
67.9	49 (≈ 130 µM)	Cc1cc(N2CCCC(C(=O)Nc3ccc4c(c3)CCC4)C2)n2ncnc2n1 (centres undefined)	
17.3		Cc1cc([C@H]2CN(C(=O)c3ccc(F)c(Br)c3)CC(F)(F)C2)n2ncnc2n1	
41.4	37 (≈ 99.6 µM)	Cc1cc([C@@H]2CCCN(C(=O)c3ccc4ccccc4c3)C2)n2ncnc2n1	
6.3	47 (≈ 126 µM)	Cc1cc(C2CCCN(C(=O)c3ccc4ncccc4c3)C2)n2ncnc2n1 (centres undefined)	
67.7		COc1ccc(C(=O)N2CC(c3cc(C)nc4ncnn34)CC(F)(F)C2)cc1C (racemic)	
21.7	36 (≈ 99.1 µM)	Cc1cc(C2CCCN(C(=O)c3ccc4c(c3)OCC4)C2)n2ncnc2n1 (centres undefined)	
53.4	13 (≈ 33.6 µM)	Cc1cc(N2CCCC(C(=O)Nc3ccc4ccccc4c3)C2)n2ncnc2n1 (centres undefined)	
